Experimental data taken from PubChem BioAssay.
Calls of active or inactive are those of the source.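 Rule for the calls, unless noted: active = inhibition of the reporter signal at or above 50%; inactive = inhibition below 50%.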

How the values were obtained:
[1] = inhibitors of TNFa-induced NFkB p65 translocation, primary screen, imaging, HUVEC, MLSMR starter and 10KST1 sets (AID 438;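 active = inhibition above 20% together with a positive visual image hit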;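 note: compound added about 3h40 before a 20 min TNFalpha stimulation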;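 for inhibition: signal is the nuclear over cytoplasmic p65 intensity ratio per well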); conditions: HUVEC TNFa-induced p65 nuclear translocation; cell count: measured here: nuclei count (cytotoxicity indicator), at 2.08 µM; inhibition: at 2 µM, stronger effect = higher value, 0% TNFa-plus-vehicle, 100% no-TNFa wells
[2] = reduction of polyQ htt aggregates in cells – imaging, exon1htt(103Q)mCFP cells, high-content imaging, primary screen (AID 483;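 active = visual image review flags a hit and inhibition of aggregation exceeds 20%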;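 note: compound exposure lasted 3 days before fixation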;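 for nuclei count: percent of the per-plate median nuclei count of sample wells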); conditions: exon1htt(103Q)mCFP cell line, aggregate imaging, at 2 µM; inhibition of aggregation: stronger effect = higher value; nuclei count: measured here: cell count, toxicity
[3] = endothelial E-selectin expression blockers – imaging, HUVEC, immunofluorescence, MLSMR starter and 10KST1 sets, primary screen (AID 487;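 active = visually confirmed hit in the image check and inhibition above 20%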;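 for inhibition: signal is fraction of cell area covered by stained E-selectin grains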;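 for nuclei count: 100% = median nuclei count of all wells on the same plate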); conditions: HUVEC TNFalpha-induced E-selectin immunofluorescence imaging, at 2 µM; inhibition: stronger effect = higher value; nuclei count: measured here: cell number, toxicity
[4] = target: Voltage-gated potassium channel subunit beta-2 (Rattus norvegicus) (UniProt P62483); experiment: inhibitors of rat Kvbeta2 reductase activity – biochemical, NADPH fluorescence, primary screen (AID 622;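 active = fluorescence slope higher than the sample average by over 3 SD, cut at about -0.22 in these data, passing the limit was not always enough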;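 note: slope of raw intensity against log time taken from 70 to 1610 s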); conditions: recombinant KvBeta, 4-cyanobenzaldehyde reduction, at 10 µM, stronger effect = higher value
[5] = target: Voltage-gated potassium channel subunit beta-2 (Rattus norvegicus) (UniProt P62483); experiment: enhancers of rat Kvbeta2 NADPH turnover – biochemical, NADPH fluorescence, primary screen (AID 623;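 active = NADPH fluorescence slope more negative than the mean of all samples by about 3 SD, 99.7% confidence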;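 note: fluorescence intensity change per second fitted from 20 to 320 s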); conditions: Recombinant KvBeta, NADPH fluorescence decrease slope, 10 min; at 10 µM; stronger effect = lower value
[6] = target: Muscarinic acetylcholine receptor M4 (Homo sapiens) (UniProt P08173); experiment: M4-linked GIRK flux change, two-sided – cell-based, HEK293 M4/GIRK, thallium flux, BTC-AM, M4 allosteric agonist project, primary screen (AID 625;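 active = fluorescence slope after compound addition differing from the mean of all tested samples at 99.7% confidence, mostly higher but some lower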;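 note: thallium influx through GIRK channels coupled to M4 in HEK293 cells with BTC-AM dye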); conditions: at 10 µM, actives lie on both sides
In short: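 System: HEK293 cells with M4 receptor and GIRK channels | Incubation: Cells overnight at 37 °C, BTC-AM loading 1 h, reads 2 min total | Technique: Kinetic BTC-AM fluorescence sampled at 1 Hz, 10 s pre-addition baseline | Measure: Post-addition slope, 15–24 s, of baseline-normalized fluorescence | Control set: Carbachol positive, DMSO negative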

[7] = blockers of RIG-like receptor reporter activation – cell-based, Sendai virus stimulus, luciferase, 10K MLSCN set, TLR/RLR signaling modifier project, primary screen (AID 602276;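 active = inhibition at or above 50% at 10 µM; inactive = inhibition below 50%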;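 note: firefly luciferase from ISG56 promoter only with Renilla not read in this screen; 0% = Sendai virus plus DMSO and 100% = medium plus DMSO without virus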); conditions: HEK293 RL24 IRF3 luciferase reporter, at 10 µM, stronger effect = higher value
[8] = TLR3 IRF3 reporter activation blockers – cell-based, poly I:C stimulus, luciferase, 10K MLSCN set, primary screen (AID 602277); conditions: HEK293-TLR3 RL24 IRF3 luciferase reporter, at 10 µM, stronger effect = higher value

Sequence of Voltage-gated potassium channel subunit beta-2 (Rattus norvegicus) (P62483 whole entry, looked up): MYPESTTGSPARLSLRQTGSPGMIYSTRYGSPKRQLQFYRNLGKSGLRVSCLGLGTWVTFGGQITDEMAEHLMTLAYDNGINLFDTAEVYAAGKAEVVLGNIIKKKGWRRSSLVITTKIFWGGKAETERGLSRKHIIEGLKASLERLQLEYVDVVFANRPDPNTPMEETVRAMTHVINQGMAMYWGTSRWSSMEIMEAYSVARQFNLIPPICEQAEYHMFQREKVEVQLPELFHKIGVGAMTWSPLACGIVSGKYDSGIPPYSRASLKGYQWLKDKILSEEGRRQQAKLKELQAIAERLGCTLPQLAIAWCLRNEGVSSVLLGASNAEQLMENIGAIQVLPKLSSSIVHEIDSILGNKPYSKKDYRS
Sequence of Muscarinic acetylcholine receptor M4 (Homo sapiens) (P08173 whole entry, looked up): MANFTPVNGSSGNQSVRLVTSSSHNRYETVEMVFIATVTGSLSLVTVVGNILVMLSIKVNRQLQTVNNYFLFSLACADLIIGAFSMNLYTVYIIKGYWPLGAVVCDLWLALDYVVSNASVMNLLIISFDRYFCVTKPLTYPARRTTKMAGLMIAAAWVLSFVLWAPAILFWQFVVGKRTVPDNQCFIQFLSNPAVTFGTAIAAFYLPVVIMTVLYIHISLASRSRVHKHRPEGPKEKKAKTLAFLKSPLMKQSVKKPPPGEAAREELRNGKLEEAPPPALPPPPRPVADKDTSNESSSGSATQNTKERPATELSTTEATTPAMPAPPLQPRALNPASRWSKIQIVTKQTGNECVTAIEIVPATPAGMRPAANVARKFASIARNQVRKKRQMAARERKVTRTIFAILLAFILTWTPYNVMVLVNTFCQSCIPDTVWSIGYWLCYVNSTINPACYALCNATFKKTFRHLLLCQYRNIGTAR

Compound | cell count [1] | inhibition [1] | inhibition of aggregation [2] | nuclei count [2] | inhibition [3] | nuclei count [3] | fluorescence slope [4] | NADPH fluorescence slope [5] | fluorescence slope [6] | inhibition [7] | inhibition [8]
Cc1ccc(C)n1-c1ccc(N2CCOCC2)cc1 | 406 | 1% (inactive) | 14.3% (inactive) | 99.8% | -44.4% (inactive) | 111% | -0.345 (inactive) | -5.6e-05 (inactive) | 0.00513 (inactive) | 11.4% (inactive) | 8.15% (inactive)
O=C(CSc1nc2ccccc2c(=O)n1CCC(=O)N1CCCCC1)NCc1ccccc1 | 495 | -7.5% (inactive) | 1% (inactive) | 103% | 16.9% (inactive) | 101% | -0.507 (inactive) | 1.6e-05 (inactive) | 0.00538 (inactive) | 17.4% (inactive) | 24.1% (inactive)
CN(C)/C=C(\C#N)c1nc2ccccc2[nH]1 | 468 | 11.9% (inactive) | -17.2% (inactive) | 67.1% | -7.3% (inactive) | 112% | -0.532 (inactive) | -3.9e-05 (inactive) | 0.00457 (inactive) | -21.4% (inactive) | -44.6% (inactive)
COc1ccc(C2C(C#N)=C(C)NC3=C2C(=O)CC(C)(C)C3)c(OC)c1 (centres undefined) | 252 | -8% (inactive) | 19.6% (inactive) | 70.9% | 31.4% (inactive) | 96% | -0.463 (inactive) | -4.1e-06 (inactive) | 0.00543 (inactive) | 15.1% (inactive) | 18.9% (inactive)
COc1ccc(CC(=O)NCc2cccs2)cc1 | 568 | -20.6% (inactive) | -32.4% (inactive) | 103% | -83.1% (inactive) | 140% | -0.399 (inactive) | 0.000126 (inactive) | 0.0067 (inactive) | 31% (inactive) | 16.3% (inactive)
Cn1c(SCc2ccc3c(c2)OCO3)nnc1-c1ccccc1 | 344 | 9.8% (inactive) | 15.3% (inactive) | 93.9% | -72.5% (inactive) | 126% | -0.526 (inactive) | 4.8e-05 (inactive) | 0.00602 (inactive) | -9.99% (inactive) | -38.3% (inactive)
COc1cccc(OC)c1C(=O)N1CCN(S(=O)(=O)c2ccccc2)CC1 | 437 | 1.4% (inactive) | -1.7% (inactive) | 105% | -13.1% (inactive) | 102% | -0.531 (inactive) | -6.4e-05 (inactive) | 0.00446 (inactive) | -2.45% (inactive) | 19.4% (inactive)
COc1ccccc1C1C(C(C)=O)=C(O)C(=O)N1CCc1ccccc1 (centres undefined) | 373 | 9.5% (inactive) | -6.3% (inactive) | 105% | -33.5% (inactive) | 103% | -0.549 (inactive) | -3.7e-05 (inactive) | 0.00483 (inactive) | 10.7% (inactive) | 18.1% (inactive)
CCOC(=O)c1ccccc1NC(=O)Cn1cnc2c(cnn2-c2ccc(OC)cc2)c1=O | 705 | -25.5% (inactive) | -6.3% (inactive) | 108% | -0.4% (inactive) | 101% | -0.237 (inactive) | -4.6e-06 (inactive) | 0.0067 (inactive) | 10.8% (inactive) | 22.8% (inactive)
CSC1=C(C#N)C(c2ccc(C)cc2)C2=C(CCCC2=O)N1 (centres undefined) | 322 | -15.9% (inactive) | -19.6% (inactive) | 100% | 17.3% (inactive) | 109% | -0.557 (inactive) | -5.6e-05 (inactive) | 0.00661 (inactive) | 8.18% (inactive) | 19.7% (inactive)
COc1cc2[nH]c(=O)n(CCCCCC(=O)N3CCN(c4ccccn4)CC3)c(=O)c2cc1OC | 195 | 17.8% (inactive) | 6% (inactive) | 100% | 28.9% (inactive) | 92.1% | -0.216 (inactive) | -2.4e-05 (inactive) | 0.00687 (inactive) | 19.6% (inactive) | -1.9% (inactive)
CC1(C)NC(=O)N(CNc2cc(Cl)ccc2Cl)C1=O | 649 | -17.4% (inactive) | -1.9% (inactive) | 105% | 0.8% (inactive) | 96.7% | -0.435 (inactive) | -0.000384 (inactive) | 0.00524 (inactive) | 10.6% (inactive) | 21.9% (inactive)
O=C1CN(C(=O)CN2CCCC2)C(c2ccccc2)c2cc(Br)ccc2N1 (centres undefined) | 393 | -1.2% (inactive) | -15.4% (inactive) | 83.1% | -23.4% (inactive) | 123% | -0.512 (inactive) | -6.6e-05 (inactive) | 0.00427 (inactive) | -0.203% (inactive) | 21.9% (inactive)
CC(OC(=O)c1cccc(NS(C)(=O)=O)c1)C(=O)Nc1ccc(N2CCOCC2)cc1 (centres undefined) | 415 | -11.6% (inactive) | -32.5% (inactive) | 101% | -52.8% (inactive) | 148% | -0.559 (inactive) | -3.1e-05 (inactive) | 0.0061 (inactive) | 16.6% (inactive) | -7.05% (inactive)
